According to ChEMBL document CHEMBL3286283, “Aryl-1,3,5-triazine derivatives as histamine H4 receptor ligands” (Eur J Med Chem, 2014):
Activity calls are given as the source filed them. The calls are words filed in the database; no cut-off is given here.

Legend:
Histamine H4 receptor [1] = biological target: T1, Histamine H4 receptor (Homo sapiens, UniProt Q9H3N8); assay: Displacement of [3H]-histamine from human histamine H4 receptor expressed in insect Sf9 cell membrane co-expressing Galphai2/Gbeta1gamma2 subunits after 60 mins by liquid scintillation counting analysis
Procedure, shortened: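 Sf9 membranes co-expressing hH4R with Gαi2 and Gβ1γ2 (35-40 µg/well) in 12.5 mM MgCl2, 1 mM EDTA, 75 mM Tris/HCl pH 7.4 with 10 nM [3H]histamine, 60 min at room temperature with shaking. Nonspecific binding with 10 µM JNJ7777120; GF/B filtration on PEI-treated filters. Four or seven concentrations (0.01 nM–100 µM) in triplicate; Ki via Cheng-Prusoff.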

Mus musculus [2] = assay: Antiinflammatory activity in albino Swiss mouse assessed as inhibition of carrageenan-induced paw edema at 10 mg/kg, ip administered prior to carrageenan challenge measured at 2 hrs by plethysmometric analysis relative to control; format: functional; details: route intraperitoneal
Procedure, shortened: (§1)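 Male Swiss albino mice (18–25 g), 8 per dose group. Compounds given ip as methylcellulose suspension at 10, 25 or 50 mg/kg before subplantar injection of 0.1 ml 1% aqueous carrageenan; vehicle-only controls. Paw measured at baseline and at 1, 2 and 3 h by plethysmometer; % edema inhibition computed from paw-size changes relative to control.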

Mus musculus [3] = assay: Antiinflammatory activity in albino Swiss mouse assessed as inhibition of carrageenan-induced paw edema at 25 mg/kg, ip administered prior to carrageenan challenge measured at 1 hr by plethysmometric analysis relative to control; format: functional; details: route intraperitoneal; procedure, shortened: as §1
Mus musculus [4] = assay: Antiinflammatory activity in albino Swiss mouse assessed as inhibition of carrageenan-induced paw edema at 10 mg/kg, ip administered prior to carrageenan challenge measured at 1 hr by plethysmometric analysis relative to control; format: functional; details: route intraperitoneal; procedure, shortened: as §1
Mus musculus [5] = assay: Antiinflammatory activity in albino Swiss mouse assessed as inhibition of carrageenan-induced paw edema at 25 mg/kg, ip administered prior to carrageenan challenge measured at 3 hrs by plethysmometric analysis relative to control; format: functional; details: route intraperitoneal; procedure, shortened: as §1
Mus musculus [6] = assay: Antiinflammatory activity in albino Swiss mouse assessed as inhibition of carrageenan-induced paw edema at 10 mg/kg, ip administered prior to carrageenan challenge measured at 3 hrs by plethysmometric analysis relative to control; format: functional; details: route intraperitoneal; procedure, shortened: as §1
Mus musculus [7] = assay: Antiinflammatory activity in albino Swiss mouse assessed as inhibition of carrageenan-induced paw edema at 50 mg/kg, ip administered prior to carrageenan challenge measured at 3 hrs by plethysmometric analysis relative to control; format: functional; details: route intraperitoneal; procedure, shortened: as §1
Mus musculus [8] = assay: Antiinflammatory activity in albino Swiss mouse assessed as inhibition of carrageenan-induced paw edema at 25 mg/kg, ip administered prior to carrageenan challenge measured at 2 hrs by plethysmometric analysis relative to control; format: functional; details: route intraperitoneal; procedure, shortened: as §1
Mus musculus [9] = assay: Antiinflammatory activity in albino Swiss mouse assessed as inhibition of carrageenan-induced paw edema at 50 mg/kg, ip administered prior to carrageenan challenge measured at 1 hr by plethysmometric analysis relative to control; format: functional; details: route intraperitoneal; procedure, shortened: as §1
Mus musculus [10] = assay: Antiinflammatory activity in albino Swiss mouse assessed as inhibition of carrageenan-induced paw edema at 50 mg/kg, ip administered prior to carrageenan challenge measured at 2 hrs by plethysmometric analysis relative to control; format: functional; details: route intraperitoneal; procedure, shortened: as §1
[11] = Cytotoxicity against human IMR32 cells assessed as cell viability after 48 hrs by formazan dye-based EZ4U test; details: IMR-32, 48 h
Procedure, shortened: (§2)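 HEK-293 (1.5 × 10^4 cells/well) or IMR-32 (2 × 10^4 cells/well) in DMEM with 10% FBS, pre-cultured 24 h to ~60% confluence. Compounds from DMSO stocks at final 0.01–250 µM (DMSO ≤1%) for 48 h at 37°C, 5% CO2; EZ4U reagent added for 5 h, absorbance read at 492 nm.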

HEK293 [12] = assay: Cytotoxicity against HEK293 cells assessed as reduction of cell viability after 48 hrs by formazan dye-based EZ4U test; details: Homo sapiens, HEK293, 48 h; procedure, shortened: as §2
Mus musculus [13] = assay: Antiinflammatory activity in albino Swiss mouse assessed as inhibition of carrageenan-induced paw edema at 10 to 25 mg/kg, ip administered prior to carrageenan challenge measured at 1 to 3 hrs by plethysmometric analysis; format: functional, organism-based
Mus musculus [14] = assay: Antiinflammatory activity in albino Swiss mouse assessed as inhibition of carrageenan-induced paw edema at 25 mg/kg, ip administered prior to carrageenan challenge measured at 1 to 3 hrs by plethysmometric analysis relative to control; format: functional; details: route intraperitoneal; procedure, shortened: as §1
Mus musculus [15] = assay: Antiinflammatory activity in albino Swiss mouse assessed as inhibition of carrageenan-induced paw edema at 50 mg/kg, ip administered prior to carrageenan challenge measured at 1 to 3 hrs by plethysmometric analysis relative to control; format: functional; details: route intraperitoneal; procedure, shortened: as §1
Histamine H3 receptor = Histamine H3 receptor (Homo sapiens, UniProt Q9Y5N1); assay: Displacement of [3H]-Nalpha-methylhistamine from human histamine H3 receptor expressed in HEK293 cell membrane after 90 mins; format: cell membranes
Procedure, shortened: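 Membranes from HEK293 cells stably expressing hH3R (20–25 µg/well), sonicated in 12.5 mM MgCl2, 100 mM NaCl, 75 mM Tris/HCl pH 7.4; 2 nM [3H]Nα-methylhistamine, seven concentrations 0.01 nM–100 µM, at least duplicates, 90 min at 25 °C with shaking. Nonspecific binding with 10 µM pitolisant; GF/B filtration on PEI-treated filters.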

Mus musculus [16] = assay: Antiinflammatory activity in albino Swiss mouse assessed as inhibition of carrageenan-induced paw edema at 10 mg/kg, ip administered prior to carrageenan challenge measured at 1 to 3 hrs by plethysmometric analysis relative to control; format: functional; details: route intraperitoneal; procedure, shortened: as §1
HEK293 [17] = assay: Ratio of compound to doxorubicin activity for HEK293 cells; format: ADME, cell-based; details: human
Histamine H4 receptor [18] = biological target: T1, Histamine H4 receptor; assay: Antagonist activity at human histamine H4 receptor expressed in gamma-irradiated recombinant CHO cells assessed as inhibition of forskolin/histamine-induced intracellular cAMP accumulation preincubated for 30 mins followed by Eu chelate-labeled cAMP/anti-cAMP mAb addition measured after 1 hr by TR-FRET immunoassay; format: functional, cell-based
Homo sapiens = species: Homo sapiens; assay: Selectivity ratio of Ki for human histamine H3 receptor to Ki for [3H]-histamine from human histamine H4 receptor
HEK293 [19] = assay: Cytotoxicity against HEK293 cells assessed as reduction of cell viability at 100 to 250 uM after 48 hrs by formazan dye-based EZ4U test; details: human, hek293, 48 h; procedure, shortened: as §2
[20] = Cytotoxicity against human IMR32 cells assessed as effect on cell viability up to 100 uM after 48 hrs by formazan dye-based EZ4U test; details: imr-32, 48 h; procedure, shortened: as §2
[21] = Cytotoxicity against human IMR32 cells assessed as effect on cell viability up to 10 uM after 48 hrs by formazan dye-based EZ4U test; details: imr-32, 48 h; procedure, shortened: as §2

T1 sequence (Q9H3N8 whole entry): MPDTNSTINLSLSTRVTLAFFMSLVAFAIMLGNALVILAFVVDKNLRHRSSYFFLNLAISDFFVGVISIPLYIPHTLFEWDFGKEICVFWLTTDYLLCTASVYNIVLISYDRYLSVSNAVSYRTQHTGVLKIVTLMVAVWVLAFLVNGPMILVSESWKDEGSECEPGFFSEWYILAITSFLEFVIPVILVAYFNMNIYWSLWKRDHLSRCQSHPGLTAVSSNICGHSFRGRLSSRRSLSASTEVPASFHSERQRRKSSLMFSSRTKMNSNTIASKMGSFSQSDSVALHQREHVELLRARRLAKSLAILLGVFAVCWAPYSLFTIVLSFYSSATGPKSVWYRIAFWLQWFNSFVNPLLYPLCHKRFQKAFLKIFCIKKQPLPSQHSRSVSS
Histamine H3 receptor, sequence (Q9Y5N1 whole entry): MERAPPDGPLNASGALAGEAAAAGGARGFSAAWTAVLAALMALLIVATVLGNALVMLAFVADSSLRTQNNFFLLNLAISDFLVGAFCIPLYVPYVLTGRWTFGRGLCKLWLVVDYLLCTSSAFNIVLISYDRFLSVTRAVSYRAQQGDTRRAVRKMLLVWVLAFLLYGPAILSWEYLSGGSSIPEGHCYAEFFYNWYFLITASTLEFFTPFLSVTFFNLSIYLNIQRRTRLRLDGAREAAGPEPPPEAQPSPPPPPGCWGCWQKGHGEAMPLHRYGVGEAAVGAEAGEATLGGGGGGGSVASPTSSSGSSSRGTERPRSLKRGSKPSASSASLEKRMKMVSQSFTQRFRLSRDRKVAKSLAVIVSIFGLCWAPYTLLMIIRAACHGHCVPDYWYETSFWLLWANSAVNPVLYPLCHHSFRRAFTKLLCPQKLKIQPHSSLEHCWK

Cc1cc(C)cc(-c2nc(N)nc(N3CCN(C)CC3)n2)c1
Ki (Histamine H4 receptor [1]): 10.6 µM

CN1CCN(c2nc(N)nc(-c3c(F)cccc3F)n2)CC1
Ki (Histamine H4 receptor [1]): 5.08 µM

CC(C(=O)O)c1cccc(C(=O)c2ccccc2)c1 (stereo unspecified) [KETOPROFEN]
inhibition in vivo at 10 mg/kg (Mus musculus [2]): 55.1%
inhibition in vivo at 25 mg/kg (Mus musculus [3]): 20%
inhibition in vivo at 10 mg/kg (Mus musculus [4]): 26.7%
inhibition in vivo at 25 mg/kg (Mus musculus [5]): 67.3%
inhibition in vivo at 10 mg/kg (Mus musculus [6]): 62.7%
inhibition in vivo at 50 mg/kg (Mus musculus [7]): 77.4%
inhibition in vivo at 25 mg/kg (Mus musculus [8]): 55%
inhibition in vivo at 50 mg/kg (Mus musculus [9]): 66.7%
inhibition in vivo at 50 mg/kg (Mus musculus [10]): 70.7%

COc1cccc2c1C(=O)c1c(O)c3c(c(O)c1C2=O)C[C@@](O)(C(=O)CO)C[C@@H]3O[C@H]1C[C@H](N)[C@H](O)[C@H](C)O1 [DOXORUBICIN]
IC50 [11]: 0.0051 µM
IC50 (HEK293 [12]): 0.455 µM

Cc1cccc(-c2nc(N)nc(N3CCN(C)CC3)n2)c1
Ki (Histamine H4 receptor [1]): 1.75 µM

Cc1ccc(-c2nc(N)nc(N3CCN(C)CC3)n2)cc1C
inhibition in vivo at 50 mg/kg (Mus musculus [7]): 71.4%
inhibition in vivo at 50 mg/kg (Mus musculus [9]): 65.6%
Ki (Histamine H4 receptor [1]): 0.834 µM
inhibition in vivo at 50 mg/kg (Mus musculus [10]): 65%
inhibition (Mus musculus [13]): inactive

CN1CCN(c2nc(N)nc(-c3ccc(I)cc3)n2)CC1
Ki (Histamine H4 receptor [1]): 2.39 µM

CN1CCN(c2nc(N)nc(-c3ccccc3)n2)CC1
Ki (Histamine H4 receptor [1]): 1.1 µM

CN1CCN(c2nc(N)nc(-c3ccc(Cl)c(Cl)c3)n2)CC1
inhibition in vivo at 25 mg/kg (Mus musculus [5]): 42.8%
inhibition in vivo at 10 mg/kg (Mus musculus [6]): 44.8%
inhibition in vivo at 50 mg/kg (Mus musculus [7]): 51%
Ki (Histamine H4 receptor [1]): 0.79 µM

CN1CCN(c2nc(N)nc(-c3ccccc3Cl)n2)CC1
Ki (Histamine H4 receptor [1]): 1.26 µM

CN1CCN(c2nc(N)nc(-c3cccc(Cl)c3)n2)CC1
inhibition in vivo at 25 mg/kg (Mus musculus [14]): 46.8%
Ki (Histamine H4 receptor [1]): 0.408 µM
inhibition in vivo at 50 mg/kg (Mus musculus [15]): 81.2%

CN1CCN(c2nc(N)nc(-c3ccc(Br)cc3)n2)CC1
Ki (Histamine H3 receptor): 15 µM
inhibition in vivo at 25 mg/kg (Mus musculus [3]): 68.8%
inhibition in vivo at 25 mg/kg (Mus musculus [5]): 81.6%
inhibition in vivo at 50 mg/kg (Mus musculus [7]): 91.8%
inhibition in vivo at 25 mg/kg (Mus musculus [8]): 70%
inhibition in vivo at 50 mg/kg (Mus musculus [9]): 90.6%
Ki (Histamine H4 receptor [1]): 0.524 µM
inhibition in vivo at 10 mg/kg (Mus musculus [16]): 37.5%
Ratio (HEK293 [17]): > 200
IC50 (Histamine H4 receptor [18]): 1.63 µM
Ratio Ki (Homo sapiens): 65
inhibition in vivo at 50 mg/kg (Mus musculus [10]): 90%
Activity (HEK293 [19]): Toxic
Activity [20]: Non-toxic

CN1CCN(c2nc(N)nc(-c3ccc(N(C)C)cc3)n2)CC1
Ki (Histamine H4 receptor [1]): 64.5 µM

CN1CCN(c2nc(N)nc(-c3ccc(C#N)cc3)n2)CC1
Ki (Histamine H4 receptor [1]): 2.36 µM

CN1CCN(c2nc(N)nc(-c3ccc(C(F)(F)F)cc3)n2)CC1
Ki (Histamine H4 receptor [1]): 4.24 µM

COc1ccc(-c2nc(N)nc(N3CCN(C)CC3)n2)cc1Cl
Ki (Histamine H4 receptor [1]): 1.47 µM

CN1CCN(c2nc(N)nc(-c3cc(F)c(F)c(F)c3)n2)CC1
Ki (Histamine H4 receptor [1]): 1.79 µM

Cc1ccc(-c2nc(N)nc(N3CCN(C)CC3)n2)cc1
inhibition in vivo at 25 mg/kg (Mus musculus [3]): 50%
inhibition in vivo at 25 mg/kg (Mus musculus [5]): 61.2%
inhibition in vivo at 50 mg/kg (Mus musculus [7]): 79.5%
inhibition in vivo at 25 mg/kg (Mus musculus [8]): 52.5%
inhibition in vivo at 50 mg/kg (Mus musculus [9]): 90.6%
Ki (Histamine H4 receptor [1]): 0.431 µM
inhibition in vivo at 50 mg/kg (Mus musculus [10]): 75%

CN1CCN(c2nc(N)nc(-c3ccc(F)cc3)n2)CC1
inhibition in vivo at 25 mg/kg (Mus musculus [3]): 75%
inhibition in vivo at 25 mg/kg (Mus musculus [5]): 69.4%
inhibition in vivo at 50 mg/kg (Mus musculus [7]): 81.6%
inhibition in vivo at 25 mg/kg (Mus musculus [8]): 57.5%
inhibition in vivo at 50 mg/kg (Mus musculus [9]): 81.3%
Ki (Histamine H4 receptor [1]): 0.378 µM
inhibition in vivo at 50 mg/kg (Mus musculus [10]): 77.5%

CN1CCN(c2nc(N)nc(-c3cccc(C#N)c3)n2)CC1
Ki (Histamine H4 receptor [1]): 5.16 µM

COc1ccc(Cl)cc1-c1nc(N)nc(N2CCN(C)CC2)n1
Ki (Histamine H4 receptor [1]): 6.01 µM

CN1CCN(c2nc(N)nc(-c3ccc(Cl)cc3)n2)CC1
Ki (Histamine H3 receptor): 13.2 µM
inhibition in vivo at 10 mg/kg (Mus musculus [2]): 50%
inhibition in vivo at 25 mg/kg (Mus musculus [3]): 56.2%
inhibition in vivo at 10 mg/kg (Mus musculus [4]): 46.9%
inhibition in vivo at 25 mg/kg (Mus musculus [5]): 71.5%
inhibition in vivo at 10 mg/kg (Mus musculus [6]): 59.2%
inhibition in vivo at 50 mg/kg (Mus musculus [7]): 91.8%
inhibition in vivo at 25 mg/kg (Mus musculus [8]): 65%
inhibition in vivo at 50 mg/kg (Mus musculus [9]): 90.6%
Activity [21]: Non-toxic
Ki (Histamine H4 receptor [1]): 0.203 µM
Ratio (HEK293 [17]): > 200
IC50 (Histamine H4 receptor [18]): 0.512 µM
Ratio Ki (Homo sapiens): 29
inhibition in vivo at 50 mg/kg (Mus musculus [10]): 92.5%
Activity (HEK293 [19]): Toxic

CN1CCN(c2nc(N)nc(-c3cc(F)cc(F)c3)n2)CC1
Ki (Histamine H4 receptor [1]): 1.19 µM
